From ChEMBL document CHEMBL4680084, “New β-Lactam Derivatives Modulate Cell Adhesion and Signaling Mediated by RGD-Binding and Leukocyte Integrins” (J Med Chem, 2016)
Activity calls are given as the source filed them. No cut-off for these calls is given here.

How the values were obtained:
[1] = target: T1, Integrin alpha-IIb/beta-3 (Homo sapiens, UniProt P05106+P08514); test: Inhibition of fibrinogen binding to alpha2bbeta3 isolated from human HEL cells incubated for 1 hr by […] competitive solid-phase binding assay
Integrin alpha-5/beta-1 [2] = target: T2, Integrin alpha-5/beta-1 (Homo sapiens, UniProt P05556+P08648); test: Inhibition of fibronectin binding to alpha5beta1 isolated from human K562 cells incubated for 1 hr by […] competitive solid-phase binding assay; type: tissue-based
Outline: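 Plates coated overnight at 4 °C in carbonate buffer pH 9.6 with fibronectin 0.5 µg/mL (αvβ3, αvβ6, α5β1), fibrinogen 10 µg/mL (αIIbβ3, αvβ5) or ICAM-1 (αLβ2). Blocked 1 h in buffer containing Ca/Mg/Mn 1 mM each and 1% BSA. Purified integrin (3–10 µg/mL) incubated with compound (10⁻⁴–10⁻¹⁰ M) 1 h at room temperature. Bound integrin detected with primary antibody then AlexaFluor488 secondary, Ex485/Em535. Duplicate, at least three repeats.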

SK-MEL-24 = test: Toxicity in human SK-MEL-24 cells assessed as induction of cell necrosis and/or apoptosis incubated for 3 hrs by annexin V-PE and 7-AAD staining based by flow cytometry; details: sk-mel-24, 3 h
Outline: (§1)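 After 3 h incubation, cells resuspended in complete medium and stained with annexin V-PE/7-AAD reagent for 20 min at room temperature in the dark. Flow cytometry sorted cells into viable, early apoptotic and late apoptotic/necrotic populations.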

MCF7 = test: Toxicity in human MCF7 cells assessed as induction of cell necrosis and/or apoptosis incubated for 3 hrs by annexin V-PE and 7-AAD staining based by flow cytometry; details: mcf7, 3 h; outline: as §1
HT-29 = test: Toxicity in human HT-29 cells assessed as induction of cell necrosis and/or apoptosis incubated for 3 hrs by annexin V-PE and 7-AAD staining based by flow cytometry; details: ht-29, 3 h; outline: as §1
K562 = test: Toxicity in human K562 cells assessed as induction of cell necrosis and/or apoptosis incubated for 3 hrs by annexin V-PE and 7-AAD staining based by flow cytometry; details: k562, 3 h; outline: as §1
HEL = test: Toxicity in human HEL cells assessed as induction of cell necrosis and/or apoptosis incubated for 3 hrs by annexin V-PE and 7-AAD staining based by flow cytometry; outline: as §1
Integrin alpha-V/beta-3 [3] = target: T3, Integrin alpha-V/beta-3 (Homo sapiens, UniProt P05106+P06756); test: Agonist activity at alphaVbeta3 in human SK-MEL-24 cells assessed as increase in cell adhesion to fibronectin pre-incubated for 30 mins before fibronectin and further incubated for 1 hr by nitrophenyl-N-acetyl-beta-D-glucosaminide substrate based chromogenic assay
Outline: (§2)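 Compound or methanol vehicle pre-incubated with cells for 30 min at room temperature. Cells then plated on wells coated overnight at 4 °C with fibronectin 10 µg/mL (SK-MEL-24, K562, HT-29) or fibrinogen 10 µg/mL (MCF7, HEL). Seeding was 50,000 cells/well, or 100000 for HEL. Adhesion ran 1 h at room temperature. Wells washed with 1% BSA/PBS. Adherent cells read by hexosaminidase substrate, absorbance 405 nm. Quadruplicate, at least three repeats.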

Integrin alpha-V/beta-3 [4] = target: T3, Integrin alpha-V/beta-3; test: Antagonist activity at alphaVbeta3 in human SK-MEL-24 cells assessed as reduction in cell adhesion to fibronectin pre-incubated for 30 mins before fibronectin and further incubated for 1 hr by nitrophenyl-N-acetyl-beta-D-glucosaminide substrate based chromogenic assay
Outline: as §2, with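 “BSA/PBS.” for “BSA/PBS. Adherent cells read by hexosaminidase substrate, absorbance 405 nm.”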

Integrin alpha-V/beta-5 [5] = target: T4, Integrin alpha-V/beta-5 (Homo sapiens, UniProt P06756+P18084); test: Agonist activity at alphaVbeta5 in human MCF7 cells assessed as increase in cell adhesion to fibrinogen pre-incubated for 30 mins before fibrinogen and further incubated for 1 hr by nitrophenyl-N-acetyl-beta-D-glucosaminide substrate based chromogenic assay; outline: as §2
Integrin alpha-V/beta-5 [6] = target: T4, Integrin alpha-V/beta-5; test: Antagonist activity at alphaVbeta5 in human MCF7 cells assessed as reduction in cell adhesion to fibrinogen pre-incubated for 30 mins before fibrinogen and further incubated for 1 hr by nitrophenyl-N-acetyl-beta-D-glucosaminide substrate based chromogenic assay
Outline: as §2, with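 “BSA/PBS.” for “BSA/PBS. Adherent cells read by hexosaminidase substrate, absorbance 405 nm.”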

Integrin alpha-V/beta-6 [7] = target: T5, Integrin alpha-V/beta-6 (Homo sapiens, UniProt P06756+P18564); test: Agonist activity at alphaVbeta6 in human HT-29 cells assessed as increase in cell adhesion to fibronectin pre-incubated for 30 mins before fibronectin and further incubated for 1 hr by nitrophenyl-N-acetyl-beta-D-glucosaminide substrate based chromogenic assay; outline: as §2
Integrin alpha-V/beta-6 [8] = target: T5, Integrin alpha-V/beta-6; test: Antagonist activity at alphaVbeta6 in human HT-29 cells assessed as reduction in cell adhesion to fibronectin pre-incubated for 30 mins before fibronectin and further incubated for 1 hr by nitrophenyl-N-acetyl-beta-D-glucosaminide substrate based chromogenic assay
Outline: as §2, with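 “BSA/PBS.” for “BSA/PBS. Adherent cells read by hexosaminidase substrate, absorbance 405 nm.”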

Integrin alpha-5/beta-1 [9] = target: T2, Integrin alpha-5/beta-1; test: Antagonist activity at alpha5beta1 in human K562 cells assessed as reduction in cell adhesion to fibronectin pre-incubated for 30 mins before fibronectin and further incubated for 1 hr by nitrophenyl-N-acetyl-beta-D-glucosaminide substrate based chromogenic assay; outline: as §2
[10] = target: T1, Integrin alpha-IIb/beta-3; test: Agonist activity at alpha2bbeta3 in human HEL cells assessed as increase in cell adhesion to fibrinogen pre-incubated for 30 mins before fibrinogen and further incubated for 1 hr by nitrophenyl-N-acetyl-beta-D-glucosaminide substrate based chromogenic assay
Outline: as §2, with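 “BSA/PBS.” for “BSA/PBS. Adherent cells read by hexosaminidase substrate, absorbance 405 nm.”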

[11] = target: T1, Integrin alpha-IIb/beta-3; test: Antagonist activity at alpha2bbeta3 in human HEL cells assessed as reduction in cell adhesion to fibrinogen pre-incubated for 30 mins before fibrinogen and further incubated for 1 hr by nitrophenyl-N-acetyl-beta-D-glucosaminide substrate based chromogenic assay
Outline: as §2, with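 “BSA/PBS.” for “BSA/PBS. Adherent cells read by hexosaminidase substrate, absorbance 405 nm.”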

Integrin alpha-4/beta-1 [12] = target: T6, Integrin alpha-4/beta-1 (Homo sapiens, UniProt P05556+P13612); test: Antagonist activity at alpha4beta1 in human Jurkat E6.1 cells assessed as reduction in cell adhesion to VCAM1 pre-incubated for 30 mins before VCAM1 and further incubated for 30 mins by […]; type: cell-based
[13] = target: T7, Integrin alpha-L/beta-2 (LFA-1) (Homo sapiens, UniProt P05107+P20701); test: Agonist activity at alphaLbeta2 in human Jurkat E6.1 cells assessed as increase in cell adhesion to ICAM1 pre-incubated for 30 mins before ICAM1 and further incubated for 30 mins by […]; type: cell-based
Outline: (§3)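 Jurkat E6.1 cells labelled with CellTracker green CMFDA (12.5 µM, 30 min, 37 °C), washed, then pre-incubated 30 min at 37 °C with compound or methanol. Plated at 500,000/well on VCAM-1 (α4β1) or ICAM-1 (αLβ2) coated wells (5 µg/mL) for 30 min at 37 °C. Cells lysed in 0.5% Triton X-100; fluorescence read Ex485/Em535. Quadruplicate, at least three repeats.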

[14] = target: T7, Integrin alpha-L/beta-2 (LFA-1); test: Antagonist activity at alphaLbeta2 in human Jurkat E6.1 cells assessed as reduction in cell adhesion to ICAM1 pre-incubated for 30 mins before ICAM1 and further incubated for 30 mins by […]; type: cell-based; outline: as §3
Integrin alpha-V/beta-3 [15] = target: T3, Integrin alpha-V/beta-3; test: Inhibition of fibronectin binding to human recombinant alphaVbeta3 expressed in HEK293 cells incubated for 1 hr by […] competitive solid-phase binding assay; type: cell-based
Integrin alpha-V/beta-5 [16] = target: T4, Integrin alpha-V/beta-5; test: Inhibition of fibrinogen binding to alphaVbeta5 isolated form human mCf7 cells incubated for 1 hr by […] competitive solid-phase binding assay
Integrin alpha-V/beta-6 [17] = target: T5, Integrin alpha-V/beta-6; test: Inhibition of fibronectin binding to alphaVbeta6 isolated form human HT-29 cells incubated for 1 hr by […] competitive solid-phase binding assay; type: tissue-based
Integrin alpha-4/beta-1 [18] = target: T6, Integrin alpha-4/beta-1; test: Inhibition of fibronectin binding to […] isolated from human Jurkat E6.1 cells incubated for 1 hr by scintillation-proximity assay based competitive solid-phase binding assay; type: tissue-based
Integrin alpha-4/beta-1 [19] = target: T6, Integrin alpha-4/beta-1; test: Antagonist activity at alpha4beta1 in human Jurkat E6.1 cells assessed as reduction in VCAM-1 induced ERK1/2 phosphorylation at 1 to 100 nM by Western blot analysis; type: cell-based; details: filed as antagonist, dose 1-100 nM
Integrin alpha-4/beta-1 [20] = target: T6, Integrin alpha-4/beta-1; test: Antagonist activity at alpha4beta1 in human Jurkat E6.1 cells assessed as reduction in exposure of HUTS-21 epitope measured by mAb binding; type: cell-based; details: filed as antagonist
Outline: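 Jurkat E6.1 cells at 10⁶/mL in 1% BSA/HBSS incubated 30 min at 37 °C with compound. PE-labelled HUTS-21 mAb then added for 45 min at room temperature. Cells washed, 10,000 analysed by flow cytometry. MFI corrected to isotype control set to 0. Four independent experiments in duplicate.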

Integrin alpha-5/beta-1 [21] = target: T2, Integrin alpha-5/beta-1; test: Agonist activity at alpha5beta1 in human K562 cells assessed as increase in cell adhesion to fibronectin pre-incubated for 30 mins before fibronectin and further incubated for 1 hr by nitrophenyl-N-acetyl-beta-D-glucosaminide substrate based chromogenic assay; outline: as §2
Integrin alpha-5/beta-1 [22] = target: T2, Integrin alpha-5/beta-1; test: Agonist activity at alpha5beta1 in human K562 cells assessed as increase in cell adhesion to fibronectin pre-incubated for 30 mins and further incubated for 1 hr by nitrophenyl-N-acetyl-beta-D-glucosaminide substrate based chromogenic assay; details: filed as agonist, time 90.0 min; outline: as §2
Integrin alpha-5/beta-1 [23] = target: T2, Integrin alpha-5/beta-1; test: (§4) Agonist activity at alpha5beta1 in human K562 cells assessed as increase in cell adhesion to fibronectin at 10 ug/ml pre-incubated for 30 mins and further incubated for 1 hr in presence of integrin antagonist c(-RGDfV) by nitrophenyl-N-acetyl-beta-D-glucosaminide substrate based chromogenic assay; details: dose 10.0 µg/ml, time 90.0 min
Outline: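 Agonist-coated wells (10 µg/mL in methanol). Cells pre-treated 10 min before plating with neutralizing anti-α5, anti-αv or anti-α4 antibody (10 µg/mL), or pre-incubated with c(-RGDfV) (1 µM). K562 plated at 50,000/well and Jurkat E6.1 at 500,000/well. Adhesion quantified as in the standard assay.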

Integrin alpha-5/beta-1 [24] = target: T2, Integrin alpha-5/beta-1; test: as §4, with “pre-incubated for 30 mins” left out, “of neutralizing antibody against the alpha5” for “of”, “subunit” for “antagonist c(-RGDfV)”; details: dose 10.0 µg/ml, time 90.0 min
[25] = target: T1, Integrin alpha-IIb/beta-3; test: Agonist activity at alpha2bbeta3 in human K562 cells assessed as increase in cell adhesion to fibrinogen pre-incubated for 30 mins and further incubated for 1 hr in presence of alpha2bbeta3 antagonist Tirofiban by nitrophenyl-N-acetyl-beta-D-glucosaminide substrate based chromogenic assay; details: filed as agonist, time 90.0 min
Integrin alpha-5/beta-1 [26] = target: T2, Integrin alpha-5/beta-1; test: Agonist activity at alpha5beta1 in human K562 cells assessed as assessed as increase in ERK1/2 phosphorylation at 1 to 100 nM by Western blot analysis; type: cell-based; details: filed as agonist, dose 1-100 nM

Row | SMILES | IC50 (Integrin alpha-5/beta-1 [2]) [nM] | Activity (SK-MEL-24) | Activity (MCF7) | Activity (HT-29) | Activity (K562) | Activity (HEL) | EC50 (Integrin alpha-V/beta-3 [3]) [nM] | EC50 (Integrin alpha-V/beta-5 [5]) [nM] | IC50 (Integrin alpha-V/beta-6 [8]) [nM] | EC50 [10] [nM] | IC50 [11] [nM] | IC50 (Integrin alpha-4/beta-1 [12]) [nM] | EC50 [13] [nM] | IC50 [14] [nM] | IC50 (Integrin alpha-V/beta-3 [15]) [nM] | IC50 (Integrin alpha-V/beta-5 [16]) [nM] | IC50 (Integrin alpha-V/beta-6 [17]) [nM] | IC50 (Integrin alpha-4/beta-1 [18]) [nM] | Activity (Integrin alpha-4/beta-1 [19]) | also measured
1 | Nc1ccc(CNC(=O)N2C(=O)C[C@H]2C(=O)O)cc1.O=C(O)C(F)(F)F | 331 | Non-Toxic | Non-Toxic | Non-Toxic | Non-Toxic | Non-Toxic | > 5000 | > 5000 | > 5000 | > 5000 | > 5000 | 8.8 | > 5000 | > 5000 | > 1000 | > 1000 | > 1000 | 7.6 | Dose-dependent effect | IC50 [1]: > 1000 nM; IC50 (Integrin alpha-V/beta-3 [4]): > 5000 nM; IC50 (Integrin alpha-V/beta-5 [6]): > 5000 nM; EC50 (Integrin alpha-V/beta-6 [7]): > 5000 nM; IC50 (Integrin alpha-5/beta-1 [9]): 525 nM; Activity (Integrin alpha-4/beta-1 [20]): Dose-dependent effect
2 | Cc1ccccc1NC(=O)N1C(=O)CC1CC(=O)NCCC(=O)O (stereo not given) | 36 | Non-Toxic | Non-Toxic | Non-Toxic | Non-Toxic | Non-Toxic | 187 | 670 | 44.4 | > 5000 | > 5000 | 17.4 | > 5000 | > 5000 | 116 | 634 | 23.4 | 12.4 | Dose-dependent effect | EC50 (Integrin alpha-5/beta-1 [21]): 49 nM; Activity (Integrin alpha-5/beta-1 [22]): Dose-dependent effect; Activity (Integrin alpha-5/beta-1 [23]): inactive; Activity (Integrin alpha-5/beta-1 [24]): inactive; Activity [25]: Active; Activity (Integrin alpha-5/beta-1 [26]): Dose-dependent effect
